Assay results: ChEMBL document CHEMBL1933011, “Probing the antiamoebic and cytotoxicity potency of novel tetrazole and triazine derivatives” (Eur J Med Chem, 2012)

Legend:
Entamoeba histolytica = assay: Antiamoebic activity against Entamoeba histolytica HM-1:IMSS after 72 hrs by microdilution method; type: functional, organism-based
In short: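 E. histolytica HM1:IMSS trophozoites in Diamond TYIS-33 medium; 1 mg mL-1 DMSO stocks, two-fold serial dilutions; 1.7 × 10^4 amoebae/well; sealed, gassed with nitrogen 10 min, 35.5 °C for 72 h. Wells methanol-fixed, eosin-stained, dye released in 0.1N NaOH, OD 490 nm. % inhibition vs control plotted against log dose; IC50 by linear regression. Triplicate, repeated thrice.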

HepG2 [1] = assay: Cytotoxicity against human HepG2 cells after 48 hrs by MTT assay; type: cell-based; conditions: for IC50: Homo sapiens, HepG2, 48 h; for Activity: human, hepg2, 48 h
In short: (§1)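 HepG2 in DMEM/10% FBS, 1.2 × 10^4 cells/well, grown 48 h before dosing. Compounds from 10% DMSO stocks diluted in medium, 3.13–100 µM, 48 h at 37 °C, 5% CO2. MTT (5 mg mL-1) for 4 h, DMSO solubilisation, absorbance at 570 nm (reference 655 nm). Viability is treated absorbance relative to untreated control. Triplicate, repeated thrice.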

[2] = Cytotoxicity against human HepG2 cells assessed as viable cells at 25 uM after 48 hrs by MTT assay; type: cell-based; conditions: read-out: Activity; in short: as §1
HepG2 [3] = assay: Cytotoxicity against human HepG2 cells up to 50 uM after 48 hrs by MTT assay; type: cell-based; conditions: hepg2, 48 h; in short: as §1
[4] = Safety index, ratio of IC50 for human HepG2 cells to IC50 for Entamoeba histolytica HM-1:IMSS; type: toxicity, cell-based; conditions: read-out: Ratio IC50
In short: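 Safety index calculated as HepG2 MTT IC50 (48 h) divided by E. histolytica HM1:IMSS IC50 (72 h microdilution).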

HepG2 [5] = assay: Cytotoxicity against human HepG2 cells up to 100 uM after 48 hrs by MTT assay; type: cell-based; conditions: hepg2, 48 h; in short: as §1
[6] = Cytotoxicity against human HepG2 cells assessed as viable cells at 3.13 uM after 48 hrs by MTT assay; type: cell-based; conditions: read-out: Activity; in short: as §1

With `O=S(=O)(c1ccccc1)n1nnnc1-c1ccc2c(c1)OCO2` the IC50 (Entamoeba histolytica) was 7.56 µM, the IC50 (HepG2 [1]) was over 100 µM and the Activity (HepG2 [1]) was “Dose-dependent effect”. The viability at 48 h, 25 µM [2] was at least 70%, the Activity (HepG2 [3]) was “Toxic” and the selectivity ratio [4] was over 13.2. For the same molecule, the Activity (HepG2 [5]) was “Toxic” and the viability at 48 h, 3.13 µM [6] was 92.5%.

In the case of `Cc1ccc(S(=O)(=O)n2nnnc2-c2ccc3c(c2)OCO3)cc1`, the IC50 (Entamoeba histolytica) is reported as 6.1 µM, the IC50 (HepG2 [1]) is reported as over 100 µM and the Activity (HepG2 [1]) is reported as “Dose-dependent effect”. The viability at 48 h, 25 µM [2] was at least 70%, the Activity (HepG2 [3]) was “Toxic” and the selectivity ratio [4] was over 16.4. For the same molecule, the Activity (HepG2 [5]) was “Toxic” and the viability at 48 h, 3.13 µM [6] was 92.5%.

With `O=S(=O)(c1ccc(Cl)cc1)n1nnnc1-c1ccc2c(c1)OCO2` the IC50 (Entamoeba histolytica) was 4.85 µM, the IC50 (HepG2 [1]) was over 100 µM and the Activity (HepG2 [1]) was “Dose-dependent effect”. For the same molecule, the viability at 48 h, 25 µM [2] was at least 70%, the Activity (HepG2 [3]) was “Toxic” and the selectivity ratio [4] was over 20.6. The Activity (HepG2 [5]) was “Toxic” and the viability at 48 h, 3.13 µM [6] was 92.5%.

For `O=[N+]([O-])c1ccc(S(=O)(=O)n2nnnc2-c2ccc3c(c2)OCO3)cc1`, the IC50 (Entamoeba histolytica) was 3.75 µM, the IC50 (HepG2 [1]) was 84.7 µM and the Activity (HepG2 [1]) was “Dose-dependent effect”. For the same molecule, the viability at 48 h, 25 µM [2] was at least 70%, the Activity (HepG2 [3]) was “Toxic” and the selectivity ratio [4] was 22.6. For the same molecule, the Activity (HepG2 [5]) was “Toxic” and the viability at 48 h, 3.13 µM [6] was 92.5%.

With `O=S(=O)(c1ccc(Cl)cc1Cl)n1nnnc1-c1ccc2c(c1)OCO2` the IC50 (Entamoeba histolytica) was 6.9 µM, the IC50 (HepG2 [1]) was 85 µM and the Activity (HepG2 [1]) was “Dose-dependent effect”. The viability at 48 h, 25 µM [2] was at least 70%, the Activity (HepG2 [3]) was “Toxic” and the selectivity ratio [4] was 12.3. The Activity (HepG2 [5]) was “Toxic” and the viability at 48 h, 3.13 µM [6] was 92.5%.

For `CC(C)c1ccc(S(=O)(=O)n2nnnc2-c2ccc3c(c2)OCO3)cc1`, the IC50 (Entamoeba histolytica) was 6.28 µM, the IC50 (HepG2 [1]) was over 100 µM and the Activity (HepG2 [1]) was “Dose-dependent effect”. For the same molecule, the viability at 48 h, 25 µM [2] was at least 70%, the Activity (HepG2 [3]) was “Toxic” and the selectivity ratio [4] was over 15.9. For the same molecule, the Activity (HepG2 [5]) was “Toxic” and the viability at 48 h, 3.13 µM [6] was 92.5%.

In the case of `O=S(=O)(Nc1nc(NS(=O)(=O)c2ccccc2)nc(-c2ccc3c(c2)OCO3)n1)c1ccccc1`, the IC50 (Entamoeba histolytica) is reported as 2.6 µM, the IC50 (HepG2 [1]) is reported as over 100 µM and the Activity (HepG2 [1]) is reported as “Dose-dependent effect”. For the same molecule, the viability at 48 h, 25 µM [2] was at least 70%, the Activity (HepG2 [3]) was “Toxic” and the selectivity ratio [4] was over 38.5. The Activity (HepG2 [5]) was “Toxic” and the viability at 48 h, 3.13 µM [6] was 92.5%.

In the case of `Cc1ccc(S(=O)(=O)Nc2nc(NS(=O)(=O)c3ccc(C)cc3)nc(-c3ccc4c(c3)OCO4)n2)cc1`, the IC50 (Entamoeba histolytica) is reported as 2.15 µM, the IC50 (HepG2 [1]) is reported as over 100 µM and the Activity (HepG2 [1]) is reported as “Dose-dependent effect”. The viability at 48 h, 25 µM [2] was at least 70%, the Activity (HepG2 [3]) was “Toxic” and the selectivity ratio [4] was over 46.5. For the same molecule, the Activity (HepG2 [5]) was “Toxic” and the viability at 48 h, 3.13 µM [6] was 92.5%.

With `O=S(=O)(Nc1nc(NS(=O)(=O)c2ccc(Cl)cc2)nc(-c2ccc3c(c2)OCO3)n1)c1ccc(Cl)cc1` the IC50 (Entamoeba histolytica) was 1.05 µM, the IC50 (HepG2 [1]) was over 100 µM and the Activity (HepG2 [1]) was “Dose-dependent effect”. The viability at 48 h, 25 µM [2] was at least 70%, the Activity (HepG2 [3]) was “Toxic” and the selectivity ratio [4] was over 95.2. For the same molecule, the Activity (HepG2 [5]) was “Toxic” and the viability at 48 h, 3.13 µM [6] was 92.5%.

With `O=[N+]([O-])c1ccc(S(=O)(=O)Nc2nc(NS(=O)(=O)c3ccc([N+](=O)[O-])cc3)nc(-c3ccc4c(c3)OCO4)n2)cc1` the IC50 (Entamoeba histolytica) was 1.02 µM, the IC50 (HepG2 [1]) was over 100 µM and the Activity (HepG2 [1]) was “Dose-dependent effect”. The viability at 48 h, 25 µM [2] was at least 70%, the Activity (HepG2 [3]) was “Toxic” and the selectivity ratio [4] was over 98. For the same molecule, the Activity (HepG2 [5]) was “Toxic” and the viability at 48 h, 3.13 µM [6] was 92.5%.

For `O=S(=O)(Nc1nc(NS(=O)(=O)c2ccc(Cl)cc2Cl)nc(-c2ccc3c(c2)OCO3)n1)c1ccc(Cl)cc1Cl`, the IC50 (Entamoeba histolytica) was 2.56 µM, the IC50 (HepG2 [1]) was over 100 µM and the Activity (HepG2 [1]) was “Dose-dependent effect”. For the same molecule, the viability at 48 h, 25 µM [2] was at least 70%, the Activity (HepG2 [3]) was “Toxic” and the selectivity ratio [4] was over 39.1. The Activity (HepG2 [5]) was “Toxic” and the viability at 48 h, 3.13 µM [6] was 92.5%.

With `CC(C)c1ccc(S(=O)(=O)Nc2nc(NS(=O)(=O)c3ccc(C(C)C)cc3)nc(-c3ccc4c(c3)OCO4)n2)cc1` the IC50 (Entamoeba histolytica) was 2.85 µM, the IC50 (HepG2 [1]) was over 100 µM and the Activity (HepG2 [1]) was “Dose-dependent effect”. The viability at 48 h, 25 µM [2] was at least 70%, the Activity (HepG2 [3]) was “Toxic” and the selectivity ratio [4] was over 35.1. For the same molecule, the Activity (HepG2 [5]) was “Toxic” and the viability at 48 h, 3.13 µM [6] was 92.5%.

In the case of `c1cc2c(cc1-c1nnn[nH]1)OCO2`, the IC50 (Entamoeba histolytica) is reported as 14.2 µM, the Activity (HepG2 [1]) is reported as “Dose-dependent effect” and the viability at 48 h, 25 µM [2] is reported as at least 70%. For the same molecule, the Activity (HepG2 [3]) was “Toxic”, the Activity (HepG2 [5]) was “Toxic” and the viability at 48 h, 3.13 µM [6] was 92.5%.

With `Nc1nc(N)nc(-c2ccc3c(c2)OCO3)n1` the IC50 (Entamoeba histolytica) was 3.54 µM, the Activity (HepG2 [1]) was “Dose-dependent effect” and the viability at 48 h, 25 µM [2] was at least 70%. For the same molecule, the Activity (HepG2 [3]) was “Toxic”, the Activity (HepG2 [5]) was “Toxic” and the viability at 48 h, 3.13 µM [6] was 92.5%.

With `Cc1ncc([N+](=O)[O-])n1CCO` [METRONIDAZOLE] the IC50 (HepG2 [1]) was over 100 µM, the selectivity ratio [4] was over 55.5 and the viability at 48 h, 3.13 µM [6] was 92.5%.
